These results are taken from ChEMBL document CHEMBL1159121, “Synthesis, in vitro structure-activity relationship, and in vivo studies of 2-arylthiazolidine-4-carboxylic acid amides as anticancer agents” (Bioorg Med Chem, 2010).

Structures are written as SMILES.

The subject of one data set is Mus musculus. In words: Toxicity in ip dosed athymic nude mouse assessed as body weight loss. It counts as organism-based. The settings on record: in vivo. A digest of the protocol: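 Male athymic nude mice (4–5 weeks) given subcutaneous A375 cells in Matrigel (1:1). At about 150 mm3, near day 7, split into groups of n = 8. Dosed at 5 or 10 mg/kg in 80% Tween 80/20% Captex 200, injected once daily for 22 days. Vehicle (intraperitoneal) and DTIC 60 mg/kg controls. Body weight and activity monitored throughout.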

The next data set has as its system A-375. Nature of the data set: Antitumor activity against human A375 cells xenografted in athymic nude mouse assessed as tumor growth inhibition at 10 mg/kg, ip once daily administered 7 days after inoculation for 22 days. The conditions noted are these: route intraperitoneal. It counts as functional. On the set-up: scale not given: the % may be the effect or the level left. A digest of the protocol:
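Male athymic nude mice, 4–5 weeks old, received 2.5 × 10^6 A375 cells (FBS-free DMEM mixed 1:1 with Matrigel) subcutaneously in the right dorsal flank. At about 150 mm3 (~day 7), mice were grouped by tumor size (n = 8). Drug in 80% Tween 80/20% Captex 200 was injected daily, with vehicle controls i.p. Calipers twice weekly (a×b²×0.5); % reduction at day 22 = 100×[(T–T0)/(C–C0)]. Body weight tracked.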

For the compound `CCCCCCCCCCCCCCCCNC(=O)[C@@H]1CSC(c2ccc(NC(C)=O)cc2)N1` (mixture of isomers), the Activity entry in the data set on Mus musculus is listed as “Non-toxic”; in the data set on A-375 it was 62%.
